# Activity calls are given as the source filed them. Rule as the data show it, unless noted: active = inhibition above about 30%; inactive = the rest.
# How the values were obtained:
# [1] = reducers of endogenous Her2 protein level, primary screen, SKBR3 breast tumor cells, AlphaScreen, ATP viability (AID 461;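 active = Her2 level under about 52% in both replicate screens, with viability over 70% of control, limit read from the data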;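 as to Her2 level: lower value means less Her2 protein in the cells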;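 as to viability: percent of carrier control wells set as 100% viability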); details: 18-24 h, measured here: SKBR3 viability, ATP luminescence, at 10 µM
# [2] = biological target: Receptor tyrosine-protein kinase erbB-2 (Homo sapiens) (UniProt P04626); assay: as above; details: 18-24 h, at 10 µM, stronger effect = lower value
# Sequence of Receptor tyrosine-protein kinase erbB-2 (Homo sapiens) (P04626 whole entry, looked up): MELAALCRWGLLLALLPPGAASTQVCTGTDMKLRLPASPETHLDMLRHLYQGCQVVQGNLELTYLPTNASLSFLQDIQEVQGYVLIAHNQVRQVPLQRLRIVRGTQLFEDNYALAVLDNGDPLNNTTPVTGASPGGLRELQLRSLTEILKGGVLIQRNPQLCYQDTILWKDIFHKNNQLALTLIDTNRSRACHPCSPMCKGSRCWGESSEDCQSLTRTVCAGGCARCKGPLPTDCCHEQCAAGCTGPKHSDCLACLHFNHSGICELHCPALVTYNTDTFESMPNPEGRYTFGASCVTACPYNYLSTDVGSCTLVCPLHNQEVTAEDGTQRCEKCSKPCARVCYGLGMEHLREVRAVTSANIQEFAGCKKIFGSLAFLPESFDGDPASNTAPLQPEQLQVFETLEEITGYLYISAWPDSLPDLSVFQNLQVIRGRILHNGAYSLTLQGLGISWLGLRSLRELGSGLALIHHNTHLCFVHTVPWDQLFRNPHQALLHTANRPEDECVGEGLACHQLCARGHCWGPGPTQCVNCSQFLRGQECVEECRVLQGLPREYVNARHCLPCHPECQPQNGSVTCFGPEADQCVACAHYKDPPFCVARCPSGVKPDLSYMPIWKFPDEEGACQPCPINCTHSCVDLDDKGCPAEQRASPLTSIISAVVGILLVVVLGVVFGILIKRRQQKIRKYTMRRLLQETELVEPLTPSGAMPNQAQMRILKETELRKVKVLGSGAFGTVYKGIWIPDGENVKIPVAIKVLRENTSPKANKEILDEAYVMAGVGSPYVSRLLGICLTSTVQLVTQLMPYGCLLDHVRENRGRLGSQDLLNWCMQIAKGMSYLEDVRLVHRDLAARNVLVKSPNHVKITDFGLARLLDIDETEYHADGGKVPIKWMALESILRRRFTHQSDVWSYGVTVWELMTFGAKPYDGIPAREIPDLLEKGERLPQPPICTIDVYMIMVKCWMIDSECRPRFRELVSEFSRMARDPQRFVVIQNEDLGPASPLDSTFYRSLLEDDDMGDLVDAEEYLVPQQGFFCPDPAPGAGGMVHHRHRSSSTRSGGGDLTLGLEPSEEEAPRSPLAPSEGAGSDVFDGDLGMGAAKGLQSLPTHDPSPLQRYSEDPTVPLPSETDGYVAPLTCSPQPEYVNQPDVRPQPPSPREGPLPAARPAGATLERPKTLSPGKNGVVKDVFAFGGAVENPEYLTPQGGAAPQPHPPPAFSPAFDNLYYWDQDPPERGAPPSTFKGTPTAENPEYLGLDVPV
# [3] = SK-BR-3 cell growth inhibitors, pilot screen, 24 h, human (AID 572;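 active = viability at or below 10% of carrier control in both of two separate runs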;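 also: compound exposure lasted between 18 and 24 h rather than exactly 24 h; 100% = carrier-treated control wells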); details: SK-BR-3 viability, CellTiter-Glo luminescence, at 10 µM, stronger effect = lower value
# [4] = HUVEC growth inhibition – cell-based, human, primary screen (AID 575;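 active = viability at or below 30% in both replicate assays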;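 also: 100% = median of untreated cell wells with 0.1% DMSO on each plate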); details: HUVEC proliferation, CellTiter-Glo luminescence, 72 h; at 10 µM; stronger effect = lower value
# Method in brief: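 Test system: HUVEC primary cells. Quantity: 1250 endothelial cells in each well. Dosing: single-point 10 µM, DMSO 0.1% final. Incubation: 72 h treatment at 37 °C. Measured by: CTG luminescence. Control set: DMSO cell controls and MePR drug controls. Plate: collagen-coated 384-well format.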
# [5] = reversal of MRP1-mediated doxorubicin resistance, pilot screen, H69AR cells, doxorubicin co-treatment (AID 601;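 active = viability loss from added drug above about 55%, and viability with drug at most 40%, in both replicates, limit read from the data, passing the limit was not always enough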); details: CellTiter-Glo, 72 h, at 10 µM; for differential viability (reversal): stronger effect = higher value
# [6] = 384-well plate pilot, post-Golgi transport modulator project, inhibition of yeast transport mutant growth (AID 636; in the data active = inhibition above about 31%); details: absorbance 615 nm, about 18 h, stronger effect = higher value
# [7] = growth suppression of yeast trafficking mutant, preliminary HTS, modulators of trafficking downstream of Golgi apparatus project, 1536-format plate, OD 615 nm (AID 637); details: yeast transport mutant growth, absorbance 615 nm, 18 h; stronger effect = higher value
# [8] = H69AR cells + 2 uM doxorubicin, measured here: viability with 2 uM doxorubicin, stronger effect = lower value
# [9] = H69AR cells, compound alone cytotoxicity
Compound,viability [1],Her2 level [2],viability [3],viability [4],differential viability (reversal) ([5]; H69AR cells + 2 uM doxorubicin),"viability [5, 8]","viability [5, 9]",inhibition [6],inhibition [7]
CC(C)Cn1c(=O)c(C(=O)NCc2ccccn2)c(O)c2ccccc21,110%,78.5% (inactive),110% (inactive),61.4% (inactive),-15% (inactive),67.3%,52.3%,-7.43% (inactive),-3.17% (inactive)
CCc1cc2c(=O)c(-c3nc4ccccc4[nH]3)coc2cc1OC(=O)N1CCOCC1,100%,81.5% (inactive),100% (inactive),64.8% (inactive),-13.9% (inactive),71.6%,57.7%,-5.07% (inactive),-5.08% (inactive)
O=C(NCc1ccco1)c1cc2c(s1)CSC2,97.5%,88% (inactive),97.5% (inactive),82.8% (inactive),-26.3% (inactive),83.6%,57.3%,-0.92% (inactive),2.86% (inactive)
N#CC1=C(SCC(=O)NC23CC4CC(CC(C4)C2)C3)NC(=O)C(C#N)C12CCCCC2 (centres undefined),74%,76% (inactive),74% (inactive),54.1% (inactive),-5.21% (inactive),41%,35.8%,-5.48% (inactive),-5.4% (inactive)
COc1ccc(N2C(=O)C(Cl)=C(Nc3c(C)n(C)n(-c4ccccc4)c3=O)C2=O)cc1,94%,68% (inactive),94% (inactive),81.1% (inactive),10% (inactive),35.3%,45.3%,-1.71% (inactive),-6.03% (inactive)
COc1ccc(-c2noc(CCC(=O)NCCCN3CCC(Cc4ccccc4)CC3)n2)cc1,87.5%,77% (inactive),87.5% (inactive),33.1% (inactive),-1.48% (inactive),64.4%,63%,1.05% (inactive),-6% (inactive)
CCOC(=O)c1sc(NC(=O)CSc2n[nH]c(-c3ccccc3)n2)c(C#N)c1C,122%,65.5% (inactive),122% (inactive),48.2% (inactive),9.27% (inactive),32%,41.3%,-6.27% (inactive),2.38% (inactive)
CCCCCSc1nc2c(cnn2-c2ccccc2)c(=O)[nH]1,99%,93.5% (inactive),99% (inactive),45.2% (inactive),-3.82% (inactive),50.1%,46.3%,-5.26% (inactive),-0.17% (inactive)
CCOc1cccc(-n2nnnc2-c2ccc(OC)cc2)c1,107%,90% (inactive),107% (inactive),49.9% (inactive),-47.9% (inactive),60.4%,12.5%,-1.04% (inactive),-4.6% (inactive)
CCOC(=O)c1c(C)[nH]c(C(=O)COC(=O)c2ccc(F)c(S(=O)(=O)N3CCOCC3)c2)c1C,88.5%,79.5% (inactive),88.5% (inactive),62.4% (inactive),11.4% (inactive),52.5%,63.9%,-5.47% (inactive),-1.97% (inactive)
COc1ccc(/C=N/n2cc(-c3ccc(OC)cc3)nc2N)cc1,85%,99% (inactive),85% (inactive),82.5% (inactive),-10.3% (inactive),63.6%,53.3%,-1.41% (inactive),-8% (inactive)
Cc1nc2ccccc2c(=O)n1NC(=O)c1c(O)c2c(n(CC(C)C)c1=O)CCCC2,88.5%,73.5% (inactive),88.5% (inactive),92% (inactive),-17.2% (inactive),66.3%,49.1%,-1.84% (inactive),9.35% (inactive)
Cc1ccc(/C=c2\s/c(=C(/C#N)C(=O)N3CCCC3)n(Cc3ccco3)c2=O)s1,87.5%,79% (inactive),87.5% (inactive),59.3% (inactive),15.8% (inactive),28.1%,43.9%,-1.95% (inactive),1.9% (inactive)
Cc1ccc2cc(CN(CCN3CCCC3)C(=O)Nc3ccc(F)cc3)c(=O)[nH]c2c1C,94.5%,81% (inactive),94.5% (inactive),38.8% (inactive),-12.2% (inactive),25.6%,13.5%,0.52% (inactive),-0.79% (inactive)
Cc1ccc2c(C)nc(Nc3nc(CSc4nnnn4-c4ccccc4)cc(=O)[nH]3)nc2c1,98%,80% (inactive),98% (inactive),48.6% (inactive),-27.3% (inactive),78%,50.7%,-5.47% (inactive),1.31% (inactive)
O=C(c1cc(-c2ccco2)nn1-c1cccc(Cl)c1)N1CCCCC1,111%,84.5% (inactive),111% (inactive),95% (inactive),-25.9% (inactive),79.2%,53.3%,-2.24% (inactive),-1.94% (inactive)
